From ChEMBL document CHEMBL3244264, “Anticandidal activity of 5-fluorocytosine-peptide conjugates” (J Med Chem, 1979) come the findings set out here.

By MIC is commonly meant the least concentration at which growth counts as inhibited. The half-life is how long it takes for the measured level to halve.

In brackets after ≈: the same amount, converted by molar mass. Starred links: 1 amine or outer side, 2 acyl side, 3 side chain; linkers in the order of their positions; H or OH if unused. Residues, ends and D or L forms follow the SMILES beside them. *: point of attachment. Suc = O=C(CCC(=O)[*:2])[*:1]; OBn = c1ccc(CO*)cc1

The subject of data set [1] is Candida albicans. The experiment in a line: Antiyeast activity against Candida albicans clinical isolate 1-V assessed as total inhibition of fungal growth after 24 to 48 hrs by microdilution-colorimetric method. Type of data set: functional. The procedure, abridged: (§1)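 Microdilution in yeast nitrogen base (0.67%) with 3% dextrose and 0.004% bromothymol blue, pH 7.2, filter-sterilized; twofold serial dilutions 1.28 mg/mL to 0.04 μg/mL. Overnight culture resuspended to about 2×10^6 cells/mL, 50-μL drop per well; organism-free and drug-free control wells. 48 h at 37 °C, read at 24 and 48 h. MIC is the lowest concentration with no blue-to-yellow/light green change; values normalized to molar equivalents of 5-FC.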
A general note: In broth dilution the organism is exposed to a series of concentrations in liquid medium.

The next data set concerns Saccharomyces cerevisiae. Kind of data set: Antiyeast activity against Saccharomyces cerevisiae 9763 assessed as total inhibition of fungal growth after 24 to 48 hrs by microdilution-colorimetric method. It counts as functional. In a few lines:
as §1

Data set [2] can be described thus: Chemical stability of the compound in solutions of organism-free yeast nitrogen base assessed as half life at 50 uM at 37 degC by UV absorbance analysis. To be noted: organism-free yeast nitrogen base solution. Type of data set: physicochemical. The procedure, abridged: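 Organism-free yeast nitrogen base (0.67%) with 3% dextrose, pH 7.2 (KOH), held at 37 °C in thermostatted cells. Compound in Me2SO added to a final concentration of ca. 5×10^-5 M. Hydrolysis followed as the fall in absorbance at 305 nm over time, first-order fit. Slower compounds (t1/2 > 5 h) were incubated separately and aliquots read at intervals.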

Data set [3] has as its system Candida albicans. Kind of data set: Antiyeast activity against Candida albicans WD 18-4 assessed as total inhibition of fungal growth after 24 to 48 hrs by microdilution-colorimetric method. It counts as functional. The procedure, abridged:
as §1

For a further data set, the system named is Pichia kudriavzevii. The experiment in a line: Antiyeast activity against Candida krusei 1-T assessed as total inhibition of fungal growth after 24 to 48 hrs by microdilution-colorimetric method. It counts as functional. The procedure, abridged: as §1

In the case of `CC(C)C[C@H](NC(=O)[C@H](C)NC(=O)CCC(=O)Nc1nc(=O)[nH]cc1F)C(=O)OCc1ccccc1`, the MIC was determined as 0.62 µg/mL (≈ 1.23 µM) in the data set with Candida albicans [1], 0.31 µg/mL (≈ 0.616 µM) in the data set with Saccharomyces cerevisiae, 5 µg/mL (≈ 9.93 µM) in the data set with Candida albicans [3] and 20 µg/mL (≈ 39.7 µM) in the data set with Pichia kudriavzevii. Also, in data set [2], the half-life at 50 µM was 1.1 h.
Consider `CC(C)C[C@H](NC(=O)CCC(=O)Nc1nc(=O)[nH]cc1F)C(=O)N[C@@H](CC(C)C)C(=O)OCc1ccccc1`, for which the MIC came out at 0.62 µg/mL (≈ 1.14 µM) in the data set on Candida albicans [1], 0.31 µg/mL (≈ 0.568 µM) in the data set with Saccharomyces cerevisiae, 2.5 µg/mL (≈ 4.58 µM) in the data set with Candida albicans [3] and 20 µg/mL (≈ 36.7 µM) with Pichia kudriavzevii.
For the compound `O=C(CCC(=O)Nc1nc(=O)[nH]cc1F)NCC(=O)NCC(=O)OCc1ccccc1`, the MIC with Candida albicans [1] was 0.62 µg/mL (≈ 1.43 µM); in the data set with Saccharomyces cerevisiae, 0.62 µg/mL (≈ 1.43 µM); in the data set with Candida albicans [3] it was 5 µg/mL (≈ 11.5 µM); in the data set with Pichia kudriavzevii it was 20 µg/mL (≈ 46.1 µM). In addition, the half-life at 50 µM in data set [2] is 0.3 h.
`CC(C)C[C@H](NC(=O)[C@H](C)NC(=O)CCC(=O)Nc1nc(=O)[nH]cc1F)C(=O)O`: the MIC in the data set with Candida albicans [1] is 0.31 µg/mL (≈ 0.75 µM); with Saccharomyces cerevisiae, 0.31 µg/mL (≈ 0.75 µM); with Candida albicans [3], 5 µg/mL (≈ 12.1 µM); with Pichia kudriavzevii, 10 µg/mL (≈ 24.2 µM). For the same compound, in data set [2], the half-life at 50 µM was 1.7 h.
`CC(C)C[C@H](NC(=O)[C@H](CC(C)C)NC(=O)CCC(=O)Nc1nc(=O)[nH]cc1F)C(=O)O`: the MIC in the data set with Candida albicans [1] stood at 0.31 µg/mL (≈ 0.681 µM); in the data set with Saccharomyces cerevisiae it was 0.31 µg/mL (≈ 0.681 µM); in the data set with Candida albicans [3] it was 5 µg/mL (≈ 11 µM); with Pichia kudriavzevii, 10 µg/mL (≈ 22 µM). Moreover, the half-life at 50 µM in data set [2] was 2.9 h.
For the compound `CC(C)C[C@H](NC(=O)CCC(=O)O)C(=O)N[C@@H](CC(C)C)C(=O)OCc1ccccc1`, the MIC in the data set on Candida albicans [1] was 80 µg/mL (≈ 184 µM); in the data set on Saccharomyces cerevisiae, 80 µg/mL (≈ 184 µM); in the data set on Candida albicans [3], more than 20 µg/mL; in the data set on Pichia kudriavzevii it was 320 µg/mL (≈ 736 µM).
For `CC(=O)Nc1nc(O)ncc1F`, the MIC amounted to 2.5 µg/mL (≈ 14.6 µM) in the data set on Candida albicans [1], 0.31 µg/mL (≈ 1.81 µM) with Saccharomyces cerevisiae, 5 µg/mL (≈ 29.2 µM) with Candida albicans [3] and 40 µg/mL (≈ 234 µM) in the data set on Pichia kudriavzevii. Besides, the half-life at 50 µM in data set [2] was 17.6 h.
Turning to `CC(C)(C)OC(=O)N[C@@H](CCC(=O)Nc1nc(=O)[nH]cc1F)C(=O)OCc1ccccc1`, the MIC stood at 2.5 µg/mL (≈ 5.57 µM) in the data set on Candida albicans [1], 1.25 µg/mL (≈ 2.79 µM) with Saccharomyces cerevisiae, 2.5 µg/mL (≈ 5.57 µM) with Candida albicans [3] and 20 µg/mL (≈ 44.6 µM) in the data set on Pichia kudriavzevii. Besides, in data set [2], the half-life at 50 µM is 10 h.
`C[C@H](NC(=O)OC(C)(C)C)C(=O)NCC(=O)Nc1nc(=O)[nH]cc1F`: the MIC with Candida albicans [1] was found to be 0.62 µg/mL (≈ 1.74 µM); in the data set with Saccharomyces cerevisiae, 0.62 µg/mL (≈ 1.74 µM); in the data set with Candida albicans [3], 1.25 µg/mL (≈ 3.5 µM); with Pichia kudriavzevii, 20 µg/mL (≈ 56 µM). In addition, the half-life at 50 µM in data set [2] was 2.3 h.
Turning to `O=C(CNC(=O)OCc1ccccc1)Nc1nc(=O)[nH]cc1F`, the MIC is 0.62 µg/mL (≈ 1.94 µM) in the data set with Candida albicans [1], 0.31 µg/mL (≈ 0.968 µM) in the data set with Saccharomyces cerevisiae, 2.5 µg/mL (≈ 7.81 µM) in the data set on Candida albicans [3] and 10 µg/mL (≈ 31.2 µM) with Pichia kudriavzevii.
With `CC(C)C[C@H](NC(=O)[C@H](C)NC(=O)CCC(=O)O)C(=O)OCc1ccccc1` (Suc-Ala-Leu-OBn), the MIC is 80 µg/mL (≈ 204 µM) with Candida albicans [1], 160 µg/mL (≈ 408 µM) in the data set with Saccharomyces cerevisiae, more than 20 µg/mL in the data set with Candida albicans [3] and 320 µg/mL (≈ 815 µM) in the data set on Pichia kudriavzevii.
`O=C(O)CCC(=O)NCC(=O)NCC(=O)OCc1ccccc1` (Suc-Gly-Gly-OBn): the minimal inhibitory concentration (MIC) is 320 µg/mL (≈ 993 µM) with Candida albicans [1], 320 µg/mL (≈ 993 µM) in the data set with Saccharomyces cerevisiae, more than 20 µg/mL in the data set with Candida albicans [3] and 320 µg/mL (≈ 993 µM) in the data set on Pichia kudriavzevii.
With `Nc1nc(=O)[nH]cc1F` [FLUCYTOSINE], the MIC in the data set on Candida albicans [1] was determined as 0.31 µg/mL (≈ 2.4 µM); in the data set with Saccharomyces cerevisiae, 0.31 µg/mL (≈ 2.4 µM); with Candida albicans [3], 5 µg/mL (≈ 38.7 µM); in the data set with Pichia kudriavzevii, 5 µg/mL (≈ 38.7 µM).
In the case of `O=c1[nH]cc(F)c(=O)[nH]1` [FLUOROURACIL], the MIC in the data set on Candida albicans [1] is 2.5 µg/mL (≈ 19.2 µM); in the data set with Saccharomyces cerevisiae, 1.25 µg/mL (≈ 9.61 µM); with Candida albicans [3] it was more than 20 µg/mL; with Pichia kudriavzevii, 2.5 µg/mL (≈ 19.2 µM).
For the compound `O=C(O)CCC(=O)O` [SUCCINIC ACID], the minimum inhibitory concentration (MIC) was 320 µg/mL (≈ 2710 µM) in the data set with Candida albicans [1], 640 µg/mL (≈ 5420 µM) with Saccharomyces cerevisiae, more than 20 µg/mL in the data set with Candida albicans [3] and 320 µg/mL (≈ 2710 µM) with Pichia kudriavzevii.
